Sampled rows, rich in hits. Any-hit rate of the full collection: about 3.1%.
HIV Env fusion = HIV envelope-mediated fusion inhibition; HeLa-JRFL Env/CEM21 cell fusion, luciferase; inhibition, % at 12.3 µM; hit rate 1.1% among 360,000;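 active means mean replicate inhibition score of at least 50 and every replicate individually at or above 50; inconclusive means only one of the two criteria met; inactive means mean below 50 and not all replicates reaching 50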;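 further: 0% = plate neutral controls and 100% = maraviroc near 300 nM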
FGF22 binding = shifts melting point of recombinant human FGF22; Q9HCT0; recombinant FGF22 thermal shift, SYPRO orange fluorescence; percent of sucrose octasulfate shift, DMSO zero; activity (Tm shift, normalised), % at 9.99 µM; hit rate 1.5% among 340,000;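 active means mean Tm shift, scaled 0 neutral to 100 positive control, at about 1.3% or above, every replicate too, limit read from the data; inconclusive means no clear call, values can overlap the other calls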
Target sequence (Q9HCT0 whole entry, looked up): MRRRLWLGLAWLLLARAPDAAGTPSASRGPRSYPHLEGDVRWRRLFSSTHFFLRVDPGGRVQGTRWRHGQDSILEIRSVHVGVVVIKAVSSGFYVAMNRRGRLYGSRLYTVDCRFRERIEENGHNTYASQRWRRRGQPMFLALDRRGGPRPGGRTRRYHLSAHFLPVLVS
PAX8 inh HTS = PAX8 transcriptional activity inhibition; RMG-I TPO-luciferase reporter, SteadyGlo, 24 h; inhibition, % at 12.6 µM; hit rate 1.2% among 360,000;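 active means mean replicate inhibition at least 60% with every replicate also reaching 60%; inconclusive means only one of the two criteria is met; inactive means mean below 60% and not all replicates reaching 60%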;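 further: luciferase light reporting Pax8 driven TPO promoter activity; plate controls were median of neutral control wells for no effect and mitoxantrone controls for full effect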
PGC1a acetyl inh = PGC1a acetylation modulation, inhibitor mode. U2OS PGC1a acetylation, AlphaScreen anti-acetyl-lysine; with virally co-expressed GCN5 acetyltransferase. inhibition, % at 15.6 µM. hit rate 0.17% among 350,000;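 active means every replicate shows inhibition of at least 40%; inconclusive means mean inhibition at least 40% but some replicate below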;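 further: 0% = neutral control wells and 100% = positive control wells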
FN deposition inh = fibronectin deposition inhibition; AH1F fibroblasts, Alexa488-fibronectin deposition fluorescence, overnight; inhibition, % at 12.6 µM; hit rate 0.086% among 350,000;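 active means mean inhibition across replicates of 30% or more, regardless of how many single replicates reach that level; inconclusive means mean under 30% yet at least half of replicates reach 30%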;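 further: positive control wells lacked labelled fibronectin entirely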
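Material: AH1F fibroblast monolayer depositing Alexa488-labelled fibronectin into matrix / Amount: 10000 AH1F cells per well / Signal: fluorescence 485/525 nm / Medium: DMEM, 2% serum / Compound: single dose, pinned / Incubation: 1 h cell adhesion before compound, then overnight fibronectin incubation / Reagent: Alexa488-FN, 24 nM final / Read-out: inhibition of fibronectin deposition signal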
EWS-Fli block = inhibitors of EWS/Fli oncoprotein transcriptional activity; A673 NR0B1-luciferase reporter, viability-normalised; inhibition, % at 12.6 µM; hit rate 0.67% among 350,000; AID 651661;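 active means mean inhibition of at least 50% after viability correction, with every replicate also passing that limit; inconclusive means mean reaches 50% but only one of two replicates passes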;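 further: firefly luciferase signal divided by Alamar Blue viability fluorescence both relative to DMSO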
* hit, by the source's call; ? = inconclusive; nt = no result given; [ ] = dose if it differs, or a comment.

SMILES	HIV Env fusion	FGF22 binding	PAX8 inh HTS	PGC1a acetyl inh	FN deposition inh	EWS-Fli block
C[C@@H]1CN([C@@H](C)CO)C(=O)Cc2cc(NS(=O)(=O)c3ccc(F)cc3)ccc2O[C@H]1CN(C)Cc1ccc(Oc2ccccc2)cc1	38[16.7 µM]	-1	86*	-10	nt	17
COc1cc(C2c3cc4c(cc3C(OC3OC5COC(c6cccs6)OC5C(O)C3O)C3COC(=O)C23)OCO4)cc(OC)c1O (stereo unspecified)	-120	-1	69*	nt	-7	60*
C/C(O)=c1/c(=O)nc2cccc3c2=c1c1ccccc1c3=O	67*	0	-25	nt	7	-93
O=C(c1c[nH]c2ccccc12)N1CCN(Cc2ccccc2)CC1	8	43*	14	18	-1	3
COc1cccc(CC(=O)Nc2nc3c(s2)C(=O)CC(C)(C)C3)c1	2	0	99*	-8	4	8
COc1cccc(CN2CCN(Cc3[nH]c4ccccc4c3C)CC2CCO)c1 (stereo unspecified)	-32	43*	12	nt	7	7
CN(C(=S)NC1CCCCC1)C1(c2ccccc2Cl)CCCCC1=O (stereo unspecified)	93*	nt	0	nt	-6	nt
C[C@@H]1CN([C@H](C)CO)S(=O)(=O)c2ccc(-c3cccnc3)cc2O[C@@H]1CN(C)C(=O)C1CCCCC1	5[16.7 µM]	0	nt	4	nt	-2
COCCNC(=S)N(Cc1cc2cc(C)ccc2n2nnnc12)C1CCCC1	60*	43*	2	5	-5	0
CC=Cc1ccc2n(c1=O)C[C@@H]1[C@@H](CO)[C@H](C(=O)NC3CCCC3)N(C(=O)C3CCC3)[C@H]21 (mixture of isomers)	nt	nt	nt	-11	1	-2
C[C@H]1CCCCO[C@H](CN(C)CC2CC2)[C@@H](C)CN([C@@H](C)CO)C(=O)c2cc(NS(=O)(=O)c3ccccc3)ccc2O1	nt	0	-13	9	nt	-2
O=[N+]([O-])c1ccc(Sc2cccc3cccnc23)c([N+](=O)[O-])c1	nt	0	nt	-35	nt	-33
CN(Cc1ncc[nH]1)C(=O)CC1C(=O)NCCN1Cc1c(F)cccc1Cl (stereo unspecified)	-3	0	1	-7	-9	6
CCOc1ccc(N(C)S(=O)(=O)c2cc(-c3cc(C)no3)ccc2C(C)C)cc1	79*	0	39	-65	1	11
COC(=O)[C@H]1[C@H](CO)[C@H]2Cn3c(cccc3=O)[C@H]2N1CC1CCOCC1	3[16.7 µM]	0	4	nt	nt	-16
CC(C)c1cn(CC[C@@H]2CC[C@H](NC(=O)C3CCCC3)[C@H](CO)O2)nn1	2[16.7 µM]	0	5	0	-14	-2
NCCOc1ccccc1-c1ccccc1	nt	nt	nt	-4	nt	nt
CS(=O)(=O)N(Cc1ccc(Cl)cc1)c1ccc(C(=O)Nc2cccnc2)cc1	60*	nt	nt	nt	nt	nt
CCCC#Cc1ccc2c(c1)O[C@H](CN(C)Cc1ccncc1)[C@@H](C)CN([C@H](C)CO)S2(=O)=O	32[16.7 µM]	-1	nt	-11	nt	19
C[C@@H]1CCCCO[C@H](CN(C)C(=O)Nc2ccc(C(F)(F)F)cc2)[C@@H](C)CN([C@@H](C)CO)C(=O)c2cc(NC(=O)Nc3ccccc3)ccc2O1	20[16.7 µM]	0	93*	9	-9	-11
Cc1ccc(S(=O)(=O)c2c(N)n(CCCO)c3nc4ccccc4nc23)cc1	nt	nt	nt	-17	nt	nt
O=C(Nc1ccccn1)c1ccccc1	-20	0	-122	-5	0	-60
COc1ccccc1CNc1nc(Nc2cccc(-c3cnco3)c2)c2sccc2n1	0	0	74*	nt	-1	3
CN(C)CCCNC(=O)[C@@H]1[C@@H](CO)[C@@H]2Cn3c(ccc(-c4cccc(F)c4)c3=O)[C@@H]2N1C	nt	0	-21	nt	nt	-3
COc1ccc2nc(C)cc(Nc3ccc(N4CCN(C)CC4)cc3)c2c1	-81	0	59	6	16	80*
O=C(C[C@@H]1C[C@@H]2c3cc(NC(=O)Nc4ccccc4F)ccc3O[C@@H]2[C@H](CO)O1)NCC(F)(F)F	-20[16.7 µM]	0	-46	-9	nt	-10
COc1ccccc1C(=O)N(CCC1CCCN1C)c1nc2ccccc2s1 (stereo unspecified)	-97	0	-104	nt	3	61*
CCOc1ccccc1OCC(=O)OCC(=O)c1c(N)n(CC(C)C)c(=O)n(C)c1=O	nt	0	7	1	7	3
CNC[C@H]1Oc2ccc(NC(=O)Nc3ccc(C(F)(F)F)cc3)cc2C(=O)N([C@@H](C)CO)C[C@@H]1C	-5[16.7 µM]	0	5	1	nt	-1
CCC(=O)N1CC2(C1)CN(C(=O)Nc1ccc(F)cc1)[C@H](CO)c1c2c2ccc(OC)cc2n1C	nt	0	nt	5	nt	12

From PubChem
